Eight compounds from ChEMBL document CHEMBL2375209, “Fungal ABC transporter-associated activity of isoflavonoids from the root extract of Dalea formosa” (2013) can be followed below.

In brackets after ≈: the same amount, converted by molar mass. Activity calls are given as the source filed them.

Holding throughout (format): functional
Assay [1] deals with Saccharomyces cerevisiae. Kind of assay: Antifungal activity against wild type Saccharomyces cerevisiae after 24 to 48 hrs by microdilution assay. The essentials:
(§1)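 96-well microdilution; samples added from DMSO stocks (solvent ≤1.2%, matched in controls), serially diluted before inoculation; trifluoperazine, ketoconazole and fluconazole as positive controls. Growth read as OD550 plus visual inspection at 24 and 48 h. MIC = lowest concentration giving ≥80% growth inhibition vs drug-free control; values observed in three independent measurements.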
For orientation: In broth dilution the organism is exposed to a series of concentrations in liquid medium.

Assay [2] has as its system Saccharomyces cerevisiae. Kind of assay: Antifungal activity against PDR5/SNQ2/YOR1 deficient Saccharomyces cerevisiae after 24 to 48 hrs by microdilution assay. In short, it runs like this: as §1
Assay [3] has as its system Saccharomyces cerevisiae. Kind of assay: Antifungal activity against PDR1/PDR3 deficient Saccharomyces cerevisiae after 24 to 48 hrs by microdilution assay. In short, it runs like this: as §1
Assay [4] has as its system Saccharomyces cerevisiae. Description: Antifungal activity against PDR5/SNQ2/YOR1 deficient Saccharomyces cerevisiae expressing PDR1 to 3 allele after 24 to 48 hrs by microdilution assay. In short, it runs like this: as §1
Assay [5] relates to Saccharomyces cerevisiae. Kind of assay: Antifungal activity against PDR5/SNQ2/YOR1 deficient Saccharomyces cerevisiae expressing PDR1 to 3 allele and heterologously overproduced Cdr1p gene after 24 to 48 hrs by microdilution. In short, it runs like this:
as §1

For another assay, the system named is Nakaseomyces glabratus. Description: Antifungal activity against wild type Candida glabrata CCM 8270 after 46 to 50 hrs by broth microdilution assay. The essentials: (§2)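 CLSI M27-A broth microdilution in MOPS-buffered (pH 7) RPMI 1640. Samples added from DMSO stocks (solvent ≤1.2%, matched in controls), serially diluted before inoculation. Growth read as OD550 plus visual inspection at 24 and 48 h. MIC = lowest concentration inhibiting growth ≥80% vs drug-free control; three independent measurements.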

The next assay concerns Candida albicans. Kind of assay: Antifungal activity against wild type Candida albicans CCM 8320 after 46 to 50 hrs by broth microdilution assay. In short, it runs like this:
as §2

Take `C=CC(C)(C)c1cc([C@@H]2COc3c(ccc(O)c3O)C2)c(OC)cc1OC`: the MIC turned out to be 15.2 mg/L (≈ 41 µM) in the assay on Saccharomyces cerevisiae [1]; 3.8 mg/L (≈ 10.3 µM) against Saccharomyces cerevisiae [2]; 3.8 mg/L (≈ 10.3 µM) against Saccharomyces cerevisiae [3]; 3.8 mg/L (≈ 10.3 µM) in the assay on Saccharomyces cerevisiae [4]; 61 mg/L (≈ 165 µM) against Saccharomyces cerevisiae [5].

`COc1ccc(C[C@H]2OC(=O)C=C2c2ccc(O)cc2O)cc1`: the MIC against Nakaseomyces glabratus is 244 mg/L (≈ 781 µM). Further, the MIC result in the assay on Candida albicans was “inactive”.

Take `C=CC(C)(C)c1cc([C@]2(O)COc3cc(O)c(CC=C(C)C)c(O)c3C2=O)c(O)cc1O`: the MIC is 61 mg/L (≈ 138 µM) in the assay on Saccharomyces cerevisiae [1]; 3.8 mg/L (≈ 8.63 µM) with Saccharomyces cerevisiae [2]; 122 mg/L (≈ 277 µM) with Nakaseomyces glabratus; 15.2 mg/L (≈ 34.5 µM) against Saccharomyces cerevisiae [3]; 3.8 mg/L (≈ 8.63 µM) against Saccharomyces cerevisiae [4]; 244 mg/L (≈ 554 µM) with Saccharomyces cerevisiae [5]. The MIC entry with Candida albicans is “inactive”.

As for `COc1ccc([C@H]2COc3c(ccc(O)c3O)C2)c(O)c1CC=C(C)C`, the MIC is 15.2 mg/L (≈ 42.6 µM) against Saccharomyces cerevisiae [1]; 3.8 mg/L (≈ 10.7 µM) against Saccharomyces cerevisiae [2]; 3.8 mg/L (≈ 10.7 µM) in the assay with Saccharomyces cerevisiae [3]; 3.8 mg/L (≈ 10.7 µM) in the assay with Saccharomyces cerevisiae [4]; 30.5 mg/L (≈ 85.6 µM) with Saccharomyces cerevisiae [5].

Turning to `COc1ccc([C@H]2COc3c(ccc(O)c3O)C2)c2c1C=CC(C)(C)O2`, the minimal inhibitory concentration (MIC) was found to be 30.5 mg/L (≈ 86.1 µM) in the assay with Saccharomyces cerevisiae [1]; 30.5 mg/L (≈ 86.1 µM) against Saccharomyces cerevisiae [2]; 30.5 mg/L (≈ 86.1 µM) in the assay with Nakaseomyces glabratus; 15.2 mg/L (≈ 42.9 µM) with Saccharomyces cerevisiae [3]; 61 mg/L (≈ 172 µM) against Candida albicans; 30.5 mg/L (≈ 86.1 µM) in the assay with Saccharomyces cerevisiae [4]. Also, in the assay on Saccharomyces cerevisiae [5], the minimal inhibitory concentration (MIC) stood at 244 mg/L (≈ 688 µM).

Turning to `COc1ccc2c(c1CC=C(C)C)O[C@@H]1c3ccc(O)cc3OC[C@H]21` [ENT-SANDWICENSIN], the MIC with Saccharomyces cerevisiae [1] was 30.5 mg/L (≈ 90.1 µM); against Saccharomyces cerevisiae [2], 1.9 mg/L (≈ 5.61 µM); in the assay on Nakaseomyces glabratus, 30.5 mg/L (≈ 90.1 µM); with Saccharomyces cerevisiae [3], 3.8 mg/L (≈ 11.2 µM); against Saccharomyces cerevisiae [4] it was 1.9 mg/L (≈ 5.61 µM); in the assay on Saccharomyces cerevisiae [5], more than 244 mg/L. Further, the MIC entry with Candida albicans was “inactive”.

With `C=CC(C)(C)c1cc(C2COc3cc(O)c(CC=C(C)C)c(O)c3C2=O)c(O)cc1O` (racemic), the MIC in the assay with Saccharomyces cerevisiae [1] was 15.2 mg/L (≈ 35.8 µM); against Saccharomyces cerevisiae [2], 0.95 mg/L (≈ 2.24 µM); against Saccharomyces cerevisiae [3], 0.95 mg/L (≈ 2.24 µM); in the assay with Saccharomyces cerevisiae [4], 0.95 mg/L (≈ 2.24 µM); in the assay with Saccharomyces cerevisiae [5], more than 244 mg/L.

As to `COc1ccc(C2COc3cc(O)cc(O)c3C2=O)c2c1C=CC(C)(C)O2` (racemic), the minimal inhibitory concentration (MIC) against Saccharomyces cerevisiae [1] was 7.6 mg/L (≈ 20.6 µM); with Saccharomyces cerevisiae [2] it was 1.9 mg/L (≈ 5.16 µM); with Nakaseomyces glabratus, 7.6 mg/L (≈ 20.6 µM); in the assay with Saccharomyces cerevisiae [3], 1.9 mg/L (≈ 5.16 µM); with Candida albicans it was 15 mg/L (≈ 40.7 µM); against Saccharomyces cerevisiae [4] it was 1.9 mg/L (≈ 5.16 µM). The compound also returned a minimum inhibitory concentration (MIC) against Saccharomyces cerevisiae [5] of 244 mg/L (≈ 662 µM).

For orientation: MIC means the smallest concentration in the dilution series that meets the test's criterion for growth inhibition.
